The text below walks through data of PubChem BioAssay.

The source made the active and inactive calls.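 How the source made its calls, unless noted: active means fluorescence slope after compound addition differing from the mean of all screened samples at 99.7% confidence, in either direction; inactive means the rest.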

Experiment [1] is described as follows: inhibitors of TNFa-induced NFkB p65 translocation, primary screen, imaging, HUVEC, MLSMR starter and 10KST1 sets (AID 438;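 active means inhibition above 20% together with a positive visual image hit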;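 further: compound added about 3h40 before a 20 min TNFalpha stimulation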;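 on inhibition: signal is the nuclear over cytoplasmic p65 intensity ratio per well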). The following applies: HUVEC TNFa-induced p65 nuclear translocation; cell count: measured here: nuclei count (cytotoxicity indicator), at 2.08 µM; inhibition: at 2 µM, stronger effect = higher value, 0% TNFa-plus-vehicle, 100% no-TNFa wells.
Experiment [2] can be described thus: endothelial E-selectin expression blockers – imaging, HUVEC, immunofluorescence, MLSMR starter and 10KST1 sets, primary screen (AID 487;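 active means visually confirmed hit in the image check and inhibition above 20%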;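 on inhibition: signal is fraction of cell area covered by stained E-selectin grains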;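 on nuclei count: 100% = median nuclei count of all wells on the same plate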). The following applies: HUVEC TNFalpha-induced E-selectin immunofluorescence imaging, at 2 µM; inhibition: stronger effect = higher value; nuclei count: measured here: cell number, toxicity.
Experiment [3] can be described thus: Primary imaging screen for DUSP6 inhibitors that restore phospho-Erk in transfected HeLa cells, chemical complementation (AID 609;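 active means compounds giving at least 50% inhibition in the cell-based MKP-3 phosphatase rescue imaging test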;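 on inhibition: phospho-Erk level distribution per well compared with pooled transfected vehicle control wells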). The following applies: HeLa MKP-3 transfected, phospho-Erk imaging KS statistic, at 10 µM, cells stimulated with TPA for 15 min.
The target in experiment [4] is Dual specificity protein phosphatase 6 (Homo sapiens) (UniProt Q16828). The experiment is described as above. The following applies: HeLa MKP-3 transfected, phospho-Erk imaging KS statistic; at 10 µM; stronger effect = higher value; cells stimulated with TPA for 15 min.
For experiment [5], the target named is Voltage-gated potassium channel subunit beta-2 (Rattus norvegicus) (UniProt P62483). Description: inhibitors of rat Kvbeta2 reductase activity – biochemical, NADPH fluorescence, primary screen (AID 622;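 active means fluorescence slope higher than the sample average by over 3 SD, cut at about -0.22 in these data, passing the limit was not always enough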;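 further: slope of raw intensity against log time taken from 70 to 1610 s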). The following applies: recombinant KvBeta, 4-cyanobenzaldehyde reduction, at 10 µM, stronger effect = higher value.
For experiment [6] the target is unchanged. Description: enhancers of rat Kvbeta2 NADPH turnover – biochemical, NADPH fluorescence, primary screen (AID 623;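 active means NADPH fluorescence slope more negative than the mean of all samples by about 3 SD, 99.7% confidence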;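 further: fluorescence intensity change per second fitted from 20 to 320 s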). The following applies: Recombinant KvBeta, NADPH fluorescence decrease slope, 10 min; at 10 µM; stronger effect = lower value.
Experiment [7] has as its target Alpha-2C adrenergic receptor (Homo sapiens) (UniProt P18825). Briefly: compounds altering alpha2C-coupled GIRK flux – cell-based, HEK293 alpha2C/GIRK1/2, thallium flux, primary screen (AID 624).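 Further: slope of fluorescence ratio to pre-addition baseline per second over 15 to 24 s.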 The following applies: thallium flux BTC fluorescence, at 10 µM, actives lie on both sides.
Experiment [8] is described as follows: inhibitors of larval lipid processing in zebrafish, primary screen, whole organism, PED6 fluorescence, gall bladder and intestine (AID 686;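 active means a full or partial loss of lipid-probe fluorescence in the fish gall bladder, intestine or both, judged by eye; inactive means no fluorescence loss, or compound toxic to the fish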;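 further: larvae 5 to 7 days old with five fish per well; signal comes from phospholipase A2 cleavage of quenched PED6 carried via bile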). The following applies: Zebrafish larvae PED6 lipid processing, fluorescence scoring; screened at 20 µM (by protocol). In a few lines: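 system = live zebrafish larvae aged 5-7 days, whole organism | probe or stimulus = ingested quenched lipid PED6 at 100 nM | doses = 20 µM single dose | timing = overnight exposure | detection = fluorescence microscopy with visual scoring of gall bladder and intestine | read-out = visual per-well fluorescence inhibition score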

Experiment [9] in a line: loss of swimming-algae plug formation – whole organism, Chlamydomonas reinhardtii, WT vs cilia-less mutant, absorbance, 96-well, primary screen (AID 463189;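 active means inhibition at or above 50% relative to wild type and mutant plate controls; inactive means inhibition below 50%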;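 further: 0% = wild type cc124 cells in DMSO and 100% = ciliumless bld1 mutant cells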). Particulars: Chlamydomonas reinhardtii gravitaxis, OD600 absorbance, 2 days; at 10 µM; stronger effect = higher value.
Where [10] appears, read: measured here: cell density z-score.
[11] abbreviates: measured here: nuclear c-Myc green intensity z-score.
[12] abbreviates: measured here: nuclear pErk red intensity z-score, stronger effect = higher value.

Sequence of Dual specificity protein phosphatase 6 (Homo sapiens) (Q16828 whole entry, looked up): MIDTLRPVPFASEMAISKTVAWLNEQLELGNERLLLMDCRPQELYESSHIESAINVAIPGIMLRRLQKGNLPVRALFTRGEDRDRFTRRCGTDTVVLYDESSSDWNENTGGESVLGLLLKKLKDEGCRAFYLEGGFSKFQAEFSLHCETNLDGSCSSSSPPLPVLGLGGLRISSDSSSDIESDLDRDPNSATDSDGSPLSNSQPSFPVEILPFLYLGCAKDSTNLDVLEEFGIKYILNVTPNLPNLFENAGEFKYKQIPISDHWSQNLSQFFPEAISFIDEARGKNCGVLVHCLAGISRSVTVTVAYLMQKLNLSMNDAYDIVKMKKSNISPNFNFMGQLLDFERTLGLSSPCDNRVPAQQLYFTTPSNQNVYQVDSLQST
Sequence of Voltage-gated potassium channel subunit beta-2 (Rattus norvegicus) (P62483 whole entry, looked up): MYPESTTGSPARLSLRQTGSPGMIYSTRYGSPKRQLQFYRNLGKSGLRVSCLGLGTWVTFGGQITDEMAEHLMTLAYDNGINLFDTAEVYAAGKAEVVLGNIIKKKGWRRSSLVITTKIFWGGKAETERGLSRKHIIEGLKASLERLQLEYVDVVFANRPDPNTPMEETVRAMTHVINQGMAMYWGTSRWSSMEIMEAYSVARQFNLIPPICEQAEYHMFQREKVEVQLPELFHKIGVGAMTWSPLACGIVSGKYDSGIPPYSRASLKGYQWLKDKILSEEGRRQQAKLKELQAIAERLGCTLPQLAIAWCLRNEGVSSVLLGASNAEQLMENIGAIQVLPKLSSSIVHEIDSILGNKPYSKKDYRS
Sequence of Alpha-2C adrenergic receptor (Homo sapiens) (P18825 whole entry, looked up): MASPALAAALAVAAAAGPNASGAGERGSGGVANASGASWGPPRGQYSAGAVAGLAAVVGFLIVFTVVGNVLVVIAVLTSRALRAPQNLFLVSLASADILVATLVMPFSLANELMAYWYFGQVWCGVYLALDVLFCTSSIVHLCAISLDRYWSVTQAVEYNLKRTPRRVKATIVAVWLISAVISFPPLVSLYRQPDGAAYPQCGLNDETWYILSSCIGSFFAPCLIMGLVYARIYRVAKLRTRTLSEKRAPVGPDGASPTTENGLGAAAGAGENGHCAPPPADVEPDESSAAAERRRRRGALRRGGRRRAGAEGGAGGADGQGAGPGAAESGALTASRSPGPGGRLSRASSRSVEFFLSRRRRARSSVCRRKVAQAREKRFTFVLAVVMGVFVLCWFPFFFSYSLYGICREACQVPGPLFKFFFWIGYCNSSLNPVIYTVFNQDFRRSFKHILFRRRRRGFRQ

As for `OC1CN=C2Sc3ccccc3N2C1` (stereo unspecified), the cell count in experiment [1] came to 530. Besides, the inhibition (in general, the change of the read-out against control, counted positive when it falls) in experiment [1] was 13.2% (inactive); in experiment [2], -227% (inactive); in [4], -7.28% (inactive); in experiment [9], -4.68% (inactive). Further, the nuclei count in experiment [2] was 188%. For the same molecule, the values for the z-score in experiment [3] (setting [10]), in experiment [3] (setting [11]) and in experiment [3] (setting [12]) were -0.279, 0.975 and 0.81, respectively. The fluorescence slope in experiment [5] was -0.378 (inactive). Further, the NADPH fluorescence slope in experiment [6] is -1.8e-05 (inactive). For the same molecule, the slope in experiment [7] is 0.00473 (inactive). The outcome in experiment [8] was inactive.
Turning to `Cc1ccc(S(=O)(=O)N2CCC(N3CCCCCC3)CC2)cc1`, the cell count in [1] was found to be 449. Moreover, the inhibition in [1] was -31.4% (inactive); in [2], -231% (inactive); in experiment [4], 1.04% (inactive); in experiment [9], 116% (active). This molecule also showed a nuclei count in [2] of 163%. The z-score is 0.833 in experiment [3] (setting [10]), -1.65 in experiment [3] (setting [11]) and 0.596 in experiment [3] (setting [12]). Moreover, in experiment [5], the fluorescence slope was -0.29 (inactive). Besides, the NADPH fluorescence slope in experiment [6] was -8.7e-06 (inactive). Also, the slope in experiment [7] is 0.0051 (inactive). The molecule was called inactive in experiment [8].
For the molecule `NC(=O)CSc1nc(N)c2c3c(sc2n1)CCCCC3`, the cell count in experiment [1] is 620. Moreover, the inhibition in experiment [1] was -15.9% (inactive); in experiment [2] it was 47.7% (inactive); in experiment [4], -2.29% (inactive); in experiment [9], 10.9% (inactive). Also, the nuclei count in experiment [2] was found to be 164%. The z-score in [3] (setting [10]) is -1.12; in experiment [3] (setting [11]) it was -0.0373; in experiment [3] (setting [12]), 0.273. Also, the fluorescence slope in [5] was -0.362 (inactive). For the same molecule, the NADPH fluorescence slope in experiment [6] was -6.1e-05 (inactive). For the same molecule, the slope in experiment [7] is 0.0046 (inactive). In addition, in experiment [8], the call was inactive.
Regarding `CC(=O)NC1(C(F)(F)F)C(=O)Nc2c1c(=O)n(C)c(=O)n2C` (stereo unspecified), in experiment [1], the cell count came to 480. Moreover, the inhibition in [1] is -4.5% (inactive); in [2], -139% (inactive); in experiment [4], 1.6e-07% (inactive); in experiment [9], 2.3% (inactive). In addition, the nuclei count in experiment [2] was determined as 144%. The z-score was 0.582 in experiment [3] (setting [10]), -0.0109 in experiment [3] (setting [11]) and -0.0908 in experiment [3] (setting [12]). Also, in experiment [5], the fluorescence slope was -0.529 (inactive). The NADPH fluorescence slope in experiment [6] is -4.1e-05 (inactive). Moreover, the slope in experiment [7] is 0.00477 (inactive). The outcome in experiment [8] was inactive.
For `Cc1cc(C(F)(F)F)c(C#N)c(SCC(=O)NC2CC2)n1`, the cell count in experiment [1] was determined as 541. The inhibition in experiment [1] was -11.5% (inactive); in experiment [2], 2.6% (inactive); in experiment [4], 15.5% (inactive); in experiment [9], 7.84% (inactive). Further, in experiment [2], the nuclei count was 99.8%. In addition, the values for the z-score in experiment [3] (setting [10]), in [3] (setting [11]) and in experiment [3] (setting [12]) were 1.52, -0.242 and -0.534, respectively. Besides, the fluorescence slope in [5] was -0.514 (inactive). In addition, the NADPH fluorescence slope in experiment [6] is -3.6e-05 (inactive). Besides, the slope in [7] was 0.0063 (inactive). Also, the result in experiment [8] was inactive.
Turning to `COc1cc([C@@H]2[C@H]3CNCC=C3C(C#N)=C(N)C2(C#N)C#N)ccc1OC(C)C`, the cell count in experiment [1] was 520. The inhibition is -3.4% (inactive) in [1], -13.2% (inactive) in experiment [2], 2.46% (inactive) in [4] and -1.69% (inactive) in [9]. The molecule also yielded a nuclei count in experiment [2] of 156%. Also, the z-score in experiment [3] (setting [10]) was -0.404; in experiment [3] (setting [11]) it was -0.17; in [3] (setting [12]), -2.38. Besides, the fluorescence slope in [5] is -0.251 (inactive). Further, the NADPH fluorescence slope in [6] was 7.5e-06 (inactive). For the same molecule, the slope in experiment [7] is 0.00559 (inactive). In [8], the molecule was classed as inactive.
Consider `CCOCCSc1nc2c(c(=O)[nH]c(=O)n2C)n1CCCc1ccccc1`, for which the cell count in experiment [1] was 487. In addition, the inhibition in experiment [1] is -2.4% (inactive); in [2] it was -80.2% (inactive); in experiment [4], -3.5% (inactive); in experiment [9], -2.75% (inactive). Further, the nuclei count in experiment [2] stood at 133%. The z-score in experiment [3] (setting [10]) is 0.294; in [3] (setting [11]), -0.866; in [3] (setting [12]), -0.255. Besides, the fluorescence slope in experiment [5] was -0.515 (inactive). The NADPH fluorescence slope in experiment [6] was -6.3e-05 (inactive). Moreover, in experiment [7], the slope was 0.00557 (inactive). The result in experiment [8] was inactive.
